Here are results for 18 compounds from ChEMBL document CHEMBL1144107, “Novel and known constituents from Buddleja species and their activity against leukocyte eicosanoid generation” (J Nat Prod, 1999).

The species entered for one series is Rattus norvegicus. Put plainly: Inhibition of cyclooxygenase in Wistar rat peritoneal leukocytes at 50 ug/mL. The class given is cell-based. The essentials: (§1)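 Peritoneal leukocytes (~85% PMNs) came from male Wistar rats (200-300 g) 16-20 h after ip 6% oyster glycogen and were used at 2.5 × 10^6 cells/mL in complete HBSS. The COX readout was supernatant TXB2 by radioimmunoassay (3H-TXB2 tracer, rabbit antiserum, 4 °C, 18 h).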

Series [1] deals with T1, Polyunsaturated fatty acid 5-lipoxygenase (Rattus norvegicus) (UniProt P12527).
T1 sequence (whole entry): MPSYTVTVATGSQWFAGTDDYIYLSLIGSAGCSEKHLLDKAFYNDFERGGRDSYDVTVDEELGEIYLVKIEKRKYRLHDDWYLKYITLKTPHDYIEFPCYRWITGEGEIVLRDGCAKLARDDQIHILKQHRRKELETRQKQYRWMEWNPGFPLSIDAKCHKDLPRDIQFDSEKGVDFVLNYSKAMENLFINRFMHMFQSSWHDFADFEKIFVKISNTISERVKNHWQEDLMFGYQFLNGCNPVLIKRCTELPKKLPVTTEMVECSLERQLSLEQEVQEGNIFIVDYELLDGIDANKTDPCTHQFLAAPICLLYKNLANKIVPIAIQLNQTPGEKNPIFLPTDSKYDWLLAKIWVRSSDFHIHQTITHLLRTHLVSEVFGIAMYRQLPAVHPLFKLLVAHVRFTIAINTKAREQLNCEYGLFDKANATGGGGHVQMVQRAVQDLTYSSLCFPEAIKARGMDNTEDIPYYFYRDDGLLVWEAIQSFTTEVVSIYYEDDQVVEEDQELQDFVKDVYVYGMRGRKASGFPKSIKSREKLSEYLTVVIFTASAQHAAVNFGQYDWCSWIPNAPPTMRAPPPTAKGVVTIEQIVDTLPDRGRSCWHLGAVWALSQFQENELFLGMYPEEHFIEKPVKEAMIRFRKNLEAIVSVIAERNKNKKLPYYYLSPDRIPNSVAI
Put plainly: Inhibition of 5-lipoxygenase in Wistar rat peritoneal leukocytes at 50 ug/mL. The class given is cell-based. The essentials: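 Leukocytes (~85% PMNs) were elicited in male Wistar rats (200-300 g) with ip 6% oyster glycogen and harvested 16-20 h later. Cells at 2.5 × 10^6/mL in complete HBSS were tested in triplicate, preincubated with the sample (in DMSO, or CHCl3 evaporated) for 10 min at 37 °C, then given A23187 for 10 min. Supernatant LTB4 was measured by RIA (3H-LTB4 tracer, rabbit antiserum, 18 h, 4 °C).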

Series [2] is described as follows: Cell viability of Wistar rat peritoneal leukocytes by trypan blue exclusion method. It is filed as cell-based, Leukocyte. The settings on record: read-out: Activity.
Series [3] can be described thus: Inhibition of cyclooxygenase in Wistar rat peritoneal leukocytes. It is filed as cell-based. The essentials:
as §1

In series [4] the target is T2, Polyunsaturated fatty acid 5-lipoxygenase (Rattus norvegicus, UniProt P12527).
T2 sequence (P12527 whole entry): T1 sequence (whole entry)
Briefly: Inhibition of 5-lipoxygenase in Wistar rat peritoneal leukocytes. The class given is cell-based. The essentials:
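Male Wistar rat peritoneal leukocytes (~85% PMNs) elicited by ip 6% oyster glycogen, harvested 16-20 h later, and resuspended at 2.5 × 10^6 cells/mL in HBSS with 1.26 mM Ca2+ and 0.9 mM Mg2+. Triplicates were preincubated 10 min at 37 °C with the test agent, then stimulated 10 min with calcium ionophore A23187. Supernatant LTB4 was measured by radioimmunoassay using a 3H-LTB4 tracer and rabbit antiserum (4 °C, 18 h).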

A word on the inhibition: it is the drop in the measured response relative to a control, in per cent. In the case of `C[C@@H]1O[C@@H](O[C@@H]2[C@@H](O)[C@H](OCCc3ccc(O)c(O)c3)O[C@H](CO)[C@H]2OC(=O)/C=C/c2ccc(O)c(O)c2)[C@H](O)[C@H](O)[C@H]1O`, the inhibition (in the series listed under Rattus norvegicus; in series [1]) was 0% in each case.
As to `C[C@H]1O[C@H](O[C@@H]2[C@@H](O)[C@H](OCCc3ccc(O)c(O)c3)O[C@H](CO[C@H]3O[C@@H](CO)[C@H](O)[C@@H](O)[C@@H]3O)[C@H]2OC(=O)/C=C/c2ccc(O)c(O)c2)[C@@H](O)[C@@H](O)[C@@H]1O`, the inhibition (in the series listed under Rattus norvegicus; in series [1]) was 0% throughout.
Turning to `CCC(OC)(c1cccc(OCc2ccc3ccccc3c2)c1)c1nccs1` (centres undefined), the inhibition in the series filed under Rattus norvegicus is 0%; in series [1], 100%.
The matching figures for `O=C(O)c1ccc(OCCn2ccnc2)cc1`: 89.6% and 0%.
The like results for `C[C@H]1O[C@H](O[C@@H]2[C@@H](O)[C@H](OCCc3ccc(O)c(O)c3)O[C@H](CO[C@H]3OCC(O)(CO)[C@@H]3O)[C@H]2OC(=O)/C=C/c2ccc(O)c(O)c2)[C@@H](O)[C@@H](O)[C@@H]1O` (some centres undefined) were, in that order, 0% and 0%.
On to `Cc1cc(-c2ccc(/N=N/c3c(S(=O)(=O)O)cc4cc(S(=O)(=O)O)cc(N)c4c3O)c(C)c2)ccc1/N=N/c1c(S(=O)(=O)O)cc2cc(S(=O)(=O)O)cc(N)c2c1O` [TRYPAN BLUE], for which, in series [2], the viability came to 95%.
For the compound `O=C(/C=C/c1ccc(O)c(O)c1)O[C@H]1[C@H](O)[C@@H](O)[C@H](OCCc2ccc(O)c(O)c2)O[C@@H]1CO`, the inhibition (in the series listed under Rattus norvegicus; in series [1]) was 0% throughout.
Consider `C=C1CCC[C@H](C)C(=O)[C@H](OC(C)=O)[C@@H]2[C@@H]1CC2(C)C`, for which the inhibition (in the series filed under Rattus norvegicus; in series [1]) was 0% in each case.
In general, IC50 refers to the concentration needed to halve the response being measured. The low end stands for higher potency, the high end for lower potency. For `COc1ccc(-c2cc(=O)c3c(O)cc(O)cc3o2)cc1` [ACACETIN], the results for the inhibition (in the series filed under Rattus norvegicus; in series [1]) were 69.5% and 77.6%, respectively. Further, the figures for the IC50 in series [3] and in series [4] were 77.5 µM and 123 µM, respectively.
Turning to `C[C@@H]1O[C@@H](O[C@@H]2[C@@H](O)[C@H](OCCc3ccc(O)c(O)c3)O[C@H](CO[C@@H]3OC[C@H](O)[C@H](O)[C@H]3O)[C@H]2OC(=O)/C=C/c2ccc(O)c(O)c2)[C@H](O)[C@H](O)[C@H]1O`, the inhibition (in the series filed under Rattus norvegicus; in series [1]) was 0% throughout.
Take `C/C1=C\CC(C)(C)/C=C/C(=O)/C(C)=C/CC1`: the inhibition (in the series listed under Rattus norvegicus; in series [1]) was 0% in each case.
In the case of `COc1ccc2c(c1)c(CC(=O)O)c(C)n2C(=O)c1ccc(Cl)cc1`, the inhibition in the series listed under Rattus norvegicus worked out at 100%; in series [1], 0%.
The like results for `CCn1c(=O)ccc2cc(COc3cc(F)cc(C4(OC)CCOCC4)c3)ccc21` were, in that order, 47.8% and 100%.
Take `C=C1CC/C=C(\C)C(=O)[C@H](O)[C@@H]2[C@@H]1CC2(C)C` [BUDDLEDIN B]: the inhibition came out at 47.9% in the series listed under Rattus norvegicus and 49.3% in series [1]. The IC50 in series [3] and in series [4] was more than 200 µM each time.
On to `COC(CO[C@@H]1O[C@H](CO)[C@@H](OC(=O)/C=C/c2ccc(O)c(O)c2)[C@H](O[C@@H]2O[C@@H](C)[C@H](O)[C@@H](O)[C@H]2O)[C@H]1O)c1ccc(O)c(O)c1` (some centres undefined), for which the inhibition (in the series filed under Rattus norvegicus; in series [1]) was 0% throughout.
Consider `C=C1CC/C=C(\C)C(=O)C[C@@H]2[C@@H]1CC2(C)C` [BUDDLEDIN C], for which the inhibition in the series listed under Rattus norvegicus turned out to be 9.5%; in series [1] it was 16.4%. The IC50 in series [3] and in series [4] was more than 200 µM throughout.
On to `C=C1CC/C=C(\C)C(=O)[C@H](OC(C)=O)[C@@H]2[C@@H]1CC2(C)C` [BUDDLEDIN A], for which the inhibition in the series listed under Rattus norvegicus stood at 89.3%; in series [1] it was 98%. In addition, the IC50 in series [3] came out at 13.7 µM; in series [4] it was 50.4 µM.
As for `CC(/C=C/C=C(\C)C(=O)O)=C\C=C\C=C(C)\C=C\C=C(/C)C(=O)O[C@H]1O[C@H](CO[C@@H]2O[C@H](CO)[C@@H](O)[C@H](O)[C@H]2O)[C@@H](O)[C@H](O)[C@H]1O` [CROCETIN MONOGENTIBIOSYL ESTER], the inhibition in the series filed under Rattus norvegicus came to 85.1%; in series [1], 0%. In series [3], it took 28.2 µM to reach half-maximal inhibition (IC50).
